Measurements of several laboratories.
Target: Histamine H3 receptor (HRH3, Homo sapiens, UniProt Q9Y5N1)

O=C(Nc1cccnn1)N1CCN([C@@H]2CCOc3cc(C(F)(F)F)ccc32)CC1
inhibition (cell-free assay; 20 µM): 11%

N#CC1(c2ccccn2)CCN(Cc2cc(C(=O)O)c(=O)n3ccccc23)CC1
inhibition (cell-free assay; 10 µM): 4.08%

CN(CCN1CCC(OC(=O)Nc2ccccc2-c2ccccc2)CC1)C(=O)c1ccc(CN2CCC(C(N)=O)CC2)cc1
inhibition (ligand displacement, radioligand; 1 µM): 72%

c1ccc(C(NCCNC(c2ccccc2)c2ccccc2)c2ccccc2)cc1
inhibition (cell-free assay; 10 µM): 1%

CC(C)N1CCC[C@H]1CNC(=O)c1cn(C2CCCC2)c(=O)c2c1c1ccccc1n2C
inhibition (ligand displacement, radioligand; 10 µM): 26%

Cc1c(N2CCNCC2)nc2ccc(Br)cc2c1C(=O)NC[C@H](CCC(=O)O)c1ccccc1Cl
inhibition (ligand displacement; 10 µM): 16.9%

C[C@H](C(=O)N[C@H]1COc2ccccc2[C@@H]1S(C)(=O)=O)c1ccc(F)cc1
inhibition (cell-free assay; 10 µM): 1%

COCc1c(-c2cc3cc(C)cc(OC)c3s2)c2c(N)ncnn2c1CN1CCNC(=O)C1
inhibition (ligand displacement, radioligand; 10 µM): -8%
